In ChEMBL document CHEMBL2390884, “Design, synthesis and antiproliferative activity studies of novel 1,2,3-triazole-dithiocarbamate-urea hybrids” (Eur J Med Chem, 2013) one finds Activity and viability data, which are given here for one compound.

Structures are written as SMILES. The source made the active and inactive calls. The rule behind the calls is not given here.

Assay [1] deals with MGC-803. The assay is described as follows: Cell cycle arrest in human MGC803 cells assessed as reduction in G1 phase accumulation at 0.25 to 1 uM by propidium iodide staining-based flow cytometry. It counts as functional. The conditions noted are these: TDE = time-dependent effect. In outline: (§1)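 Exponentially growing MGC-803 cells (5×10^5) treated at 0, 0.25, 0.5 or 1.0 µmol/L for 12 or 24 h; cells collected, fixed in ice-cold 70% ethanol, treated with buffer containing RNAse A and 0.1% Triton X-100, stained with PI; DNA content analysed by flow cytometry to give percentages of cells in G1, S and G2/M phases.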

Assay [2] deals with MGC-803. The assay is described as follows: Cell cycle arrest in human MGC803 cells assessed as accumulation at G2/M phase at 0.25 uM after 24 hrs by propidium iodide staining-based flow cytometry. It counts as functional. In outline: as §1
The subject of assay [3] is MGC-803. In words: Cell cycle arrest in human MGC803 cells assessed as accumulation at G0/G1 phase at 0.25 uM after 12 hrs by propidium iodide staining-based flow cytometry. It counts as functional. In outline: as §1
A general note: Flow cytometry measures light scatter and fluorescence of single cells or particles in a stream.

Assay [4] has as its system MGC-803. In words: Induction of apoptosis in human MGC803 cells assessed as nuclear fragmentation at 0.25 to 1 uM after 12 hrs by Hoechst 33258 staining-based fluorescence microscopy. Format: functional, cell-based. In outline:
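MGC-803 cells seeded at 8×10^3 cells/well, treated 12 h at 0, 0.25, 0.5 or 1.0 µmol/L; cells collected, fixed, stained 20 min with Hoechst 33258, washed with PBS; nuclear shrinkage, chromatin condensation, intense fluorescence and fragmentation scored by fluorescence microscopy.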

Assay [5] deals with MGC-803. The assay is described as follows: Induction of apoptosis in human MGC803 cells assessed as viable cells at 0.25 uM after 12 hrs by AnnexinV-FITC/propidium iodide staining-based flow cytometry (reference value: 91.9 %). It counts as functional. The note with it: MGC-803, 12 h, read-out: Activity.
In assay [6] the test system is MGC-803. In words: Induction of apoptosis in human MGC803 cells after 12 hrs by AnnexinV-FITC/propidium iodide staining-based flow cytometry. It counts as functional, cell-based.
The subject of assay [7] is MGC-803. In words: Induction of apoptosis in human MGC803 cells at 0.25 to 1 uM after 12 hrs by AnnexinV-FITC/propidium iodide staining-based flow cytometry (reference value: 2.8 %). It counts as functional.
Assay [8] concerns MGC-803. The assay is described as follows: Induction of apoptosis in human MGC803 cells assessed as early apoptotic cells at 1 uM after 12 hrs by AnnexinV-FITC/propidium iodide staining-based flow cytometry (reference value: 2.8 %). Format: functional.
The test system of assay [9] is MGC-803. In words: Cell cycle arrest in human MGC803 cells assessed as accumulation at G2/M phase after 12 to 24 hrs by propidium iodide staining-based flow cytometry. Format: functional. In outline:
as §1

Assay [10] concerns MGC-803. The assay is described as follows: Induction of apoptosis in human MGC803 cells assessed as viable cells at 0.5 uM after 12 hrs by AnnexinV-FITC/propidium iodide staining-based flow cytometry (reference value: 91.9 %). Format: functional. The note with it: MGC-803, 12 h, read-out: Activity.
In assay [11] the test system is MGC-803. The assay is described as follows: Cell cycle arrest in human MGC803 cells assessed as accumulation at G2/M phase at 1 uM after 12 hrs by propidium iodide staining-based flow cytometry. It counts as functional. In outline: as §1
For assay [12], the system named is MGC-803. The assay is described as follows: Induction of apoptosis in human MGC803 cells assessed as late apoptotic cells at 0.5 uM after 12 hrs by AnnexinV-FITC/propidium iodide staining-based flow cytometry (reference value: 3.0 %). Format: functional.

As to `CC(C)NC(=O)N1CCN(C(=S)SCc2cn(Cc3ccc(F)cc3)nn2)CC1`, the Activity result in the assay with MGC-803 [1] was “tde”; with MGC-803 [2] it was 58.94%; in the assay with MGC-803 [3], 37.35%; with MGC-803 [6], “Dose-dependent effect”; in the assay with MGC-803 [7], 31.4%; in the assay with MGC-803 [8] it was 31.4%. Moreover, the values for the Activity entry in the assay on MGC-803 [9], with MGC-803 [11] and in the assay with MGC-803 [12] were “Dose-dependent effect”, 68.68% and 1.8%, respectively. For the same compound, the result in the assay with MGC-803 [4] was Active. For the same compound, the viability at 0.25 µM in the assay on MGC-803 [5] came to 88.1%. The viability at 0.5 µM with MGC-803 [10] came to 80.1%.
